Among the data in PubChem BioAssay AID504405 (Broad Institute, 2011) are caspase activation and AC10 values, retold here.

Records with an inconclusive call do not appear. Calls of active or inactive are those of the source.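 Rule for the calls: active = fitted curve crosses 10% of positive-control caspase signal within tested doses in every repeat test; inconclusive = repeat tests disagree, or any test inconclusive; inactive = the rest.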

Assay [1] is described as follows: non-primed MEF caspase induction – cell-based, wild-type MEF, CaspaseGlo luminescence, dry powder, set 3, counter-screen for A1 inhibitor project, dose response (AID 504405). Conditions: wild-type MEF caspase activation, CaspaseGlo luminescence, 3 h; at 35 µM (top of the series). Summed up: (§1)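 test system = wild-type mouse embryonic fibroblasts, unprimed, not A1-dependent | quantity = 2500 cells/well | buffer or medium = RPMI-1640 growth medium with 10% FBS | dosing = compound added by pin transfer | timing = 3 h compound at 37 °C, 1 h CaspaseGlo at RT | signal = luminescence with CaspaseGlo caspase reagent | evaluation = caspase activation as toxicity flag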
A general note: The purpose of a counterscreen is to sort out artefacts and off-target activity.

Assay [2] deals with wild-type MEF caspase activation, CaspaseGlo luminescence, 3 h. The description is as above. In a few lines: as §1

Regarding `COCCn1c(=O)c([N+](=O)[O-])c(Cl)c2ccccc21`, the caspase activation in assay [1] is -0.545% (inactive).

As to `CCn1c(=O)c(Sc2ccc(C)cc2)c(Sc2ccc(C)cc2)c2ccccc21`, the caspase activation in assay [1] is 0.52% (inactive). Consider `O=C(COc1ccc(Cl)cc1Cl)NNc1nc(N2CCOCC2)nc(N2CCOCC2)n1`, for which the caspase activation in assay [1] is -0.598% (inactive). Still for that read-out and setting: for `CCn1c(=O)c([N+](=O)[O-])c(Sc2ccc(C)cc2)c2ccccc21` the value was 0.226% (inactive); for `COc1nc2ccccc2c(Sc2ccc(C)cc2)c1[N+](=O)[O-]`, 0.723% (inactive). On the same count and under the same terms, under `COc1c([N+](=O)[O-])c(=O)n(C)c2ccccc12` stands 0.426% (inactive); under `COCCn1c(=O)c(Sc2ccc(C)cc2)c(Sc2ccc(C)cc2)c2ccccc21`, 0.603% (inactive). The same measure, in the same setting: for `COc1ccc(CCNc2nc(N3CCCC3)nc(N3CCCC3)n2)cc1OC` the value was -0.327% (inactive); for `Cc1ccc(Sc2c(Sc3ccc(C)cc3)c3ccccc3n(Cc3ccccc3)c2=O)cc1`, 0.126% (inactive); for `Cc1ccc(S(=O)(=O)c2c([N+](=O)[O-])c(=O)n(C)c3ccccc23)cc1`, -0.89% (inactive). Regarding `COc1nc2ccccc2c(Cl)c1[N+](=O)[O-]`, the caspase activation in assay [1] is 6.45% (inactive). Consider `COc1ccc(CCNc2nc(N3CCOCC3)nc(N3CCOCC3)n2)cc1OC`, for which the caspase activation in assay [1] was 0.145% (inactive). On the same count and under the same terms, under `COc1ccc(N2CCN(c3nc(NCCc4ccc(OC)c(OC)c4)nc(N4CCOCC4)n3)CC2)cc1` stands 0.165% (inactive); under `Cc1ccc(Sc2c(Sc3ccc(C)cc3)c3ccccc3n(C)c2=O)cc1`, 0.922% (inactive). With `O=c1c([N+](=O)[O-])c(Cl)c2ccccc2n1Cc1ccccc1`, the AC10 in assay [2] is 11.8 µM. Regarding `Cn1c(=O)c([N+](=O)[O-])c(S(C)(=O)=O)c2ccccc21`, the caspase activation in assay [1] was -0.856% (inactive). The same measure, in the same setting: under `Cc1ccc(Sc2c([N+](=O)[O-])c(=O)n(C)c3ccccc23)cc1` stands 5.89% (inactive); under `Cn1c(=O)c(Sc2ccccn2)c(Sc2ccccn2)c2ccccc21`, 0.793% (inactive); under `C/C(=N\Nc1nc(N2CCCCC2)nc(N2CCCCC2)n1)c1ccc(F)cc1`, 0.38% (inactive). For the compound `O=c1[nH]c2ccccc2c(O)c1[N+](=O)[O-]`, in assay [1], the caspase activation was 0.522% (inactive).
